ChEMBL document CHEMBL4308914, “Discovery of potent, low-absorbable sodium-dependent glucose cotransporter 1 (SGLT1) inhibitor SGL5213 for type 2 diabetes treatment” (Bioorg Med Chem, 2019)

Key:
[1] = Drug excretion in bile duct cannulated Sprague-Dawley rat urine at 2 mg/kg, iv administered as single dose after 24 hrs by LCMS analysis; assay type: ADME, organism-based; conditions: read-out: Drug excretion
Summary of the method: (§1)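 Bile duct-cannulated SD rats given single i.v. dose in saline; urine and bile collected over 24 h. Unchanged drug quantified by LC-MS/MS and expressed as cumulative % of dose; mean ± SD of three animals.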

[2] = Drug excretion in bile duct cannulated Sprague-Dawley rat bile at 2 mg/kg, iv administered as single dose after 24 hrs by LCMS analysis; assay type: ADME, organism-based; conditions: read-out: Drug excretion; summary of the method: as §1
[3] = Drug uptake in Sprague-Dawley rat kidney at 0.3 mg/kg, iv administered as single dose after 72 hrs by LCMS analysis; assay type: ADME, organism-based; conditions: read-out: Drug uptake
Summary of the method: (§2)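 Fasted male SD rats given single i.v. dose in saline; animals euthanized at 2, 24 and 72 h, kidneys homogenized in purified water and unchanged drug measured by LC-MS/MS (ng/g tissue). Mean ± SD of three animals; 72 h level also expressed relative to 2 h value.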

[4] = Drug uptake in Sprague-Dawley rat kidney assessed as unchanged drug level at 0.3 mg/kg, iv administered as single dose after 72 hrs by LCMS analysis relative to control; assay type: ADME, organism-based; conditions: in vivo; summary of the method: as §2
[5] = Drug uptake in Sprague-Dawley rat kidney at 0.3 mg/kg, iv administered as single dose after 24 hrs by LCMS analysis; assay type: ADME, organism-based; conditions: read-out: Drug uptake; summary of the method: as §2
[6] = Drug uptake in Sprague-Dawley rat kidney at 0.3 mg/kg, iv administered as single dose after 2 hrs by LCMS analysis; assay type: ADME, organism-based; conditions: read-out: Drug uptake; summary of the method: as §2
[7] = biological target: T1, Sodium/glucose cotransporter 2 (Homo sapiens, UniProt P31639); test: Inhibition of human SGLT2 expressed in CHOK1 cells assessed as reduction in sodium-dependent glucose uptake after 1 hr in presence of [14C]-methyl-alpha -D-glucopyranoside by microbeta counting method; assay type: cell-based
T1 sequence (P31639 whole entry): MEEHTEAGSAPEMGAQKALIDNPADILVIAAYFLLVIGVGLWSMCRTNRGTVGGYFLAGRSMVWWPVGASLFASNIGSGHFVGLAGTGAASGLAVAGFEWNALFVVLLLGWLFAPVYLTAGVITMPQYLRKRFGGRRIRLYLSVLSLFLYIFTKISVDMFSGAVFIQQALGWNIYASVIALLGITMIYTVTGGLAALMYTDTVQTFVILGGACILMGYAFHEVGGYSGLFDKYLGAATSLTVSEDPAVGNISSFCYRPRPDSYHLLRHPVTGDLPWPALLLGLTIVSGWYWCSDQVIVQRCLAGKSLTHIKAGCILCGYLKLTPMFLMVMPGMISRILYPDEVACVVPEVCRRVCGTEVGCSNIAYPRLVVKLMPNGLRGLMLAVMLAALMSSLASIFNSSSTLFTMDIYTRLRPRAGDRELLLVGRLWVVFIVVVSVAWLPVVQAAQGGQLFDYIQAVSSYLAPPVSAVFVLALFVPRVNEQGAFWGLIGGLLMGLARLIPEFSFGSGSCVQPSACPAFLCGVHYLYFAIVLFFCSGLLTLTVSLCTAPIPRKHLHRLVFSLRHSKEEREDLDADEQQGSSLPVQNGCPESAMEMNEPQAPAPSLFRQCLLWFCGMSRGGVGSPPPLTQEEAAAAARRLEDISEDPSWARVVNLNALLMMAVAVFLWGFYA
Summary of the method: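 Human SGLT2 stably expressed in CHO-K1 cells; 20 min Na-free choline pretreatment, then Na+ uptake buffer pH 7.4 with 1 mM methyl-α-D-glucopyranoside containing [14C] label plus compound, 1 h at 37 °C. Washed, NaOH lysis, scintillation counting; Na-free buffer for background. IC50 from six concentrations relative to uninhibited uptake; mean of at least two experiments.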

[8] = biological target: T2, Sodium/glucose cotransporter 1 (Homo sapiens, UniProt P13866); test: Inhibition of human SGLT1 expressed in CHOK1 cells assessed as reduction in sodium-dependent glucose uptake after 30 mins in presence of [14C]-methyl-alpha -D-glucopyranoside by microbeta counting method; assay type: cell-based
T2 sequence (P13866 whole entry): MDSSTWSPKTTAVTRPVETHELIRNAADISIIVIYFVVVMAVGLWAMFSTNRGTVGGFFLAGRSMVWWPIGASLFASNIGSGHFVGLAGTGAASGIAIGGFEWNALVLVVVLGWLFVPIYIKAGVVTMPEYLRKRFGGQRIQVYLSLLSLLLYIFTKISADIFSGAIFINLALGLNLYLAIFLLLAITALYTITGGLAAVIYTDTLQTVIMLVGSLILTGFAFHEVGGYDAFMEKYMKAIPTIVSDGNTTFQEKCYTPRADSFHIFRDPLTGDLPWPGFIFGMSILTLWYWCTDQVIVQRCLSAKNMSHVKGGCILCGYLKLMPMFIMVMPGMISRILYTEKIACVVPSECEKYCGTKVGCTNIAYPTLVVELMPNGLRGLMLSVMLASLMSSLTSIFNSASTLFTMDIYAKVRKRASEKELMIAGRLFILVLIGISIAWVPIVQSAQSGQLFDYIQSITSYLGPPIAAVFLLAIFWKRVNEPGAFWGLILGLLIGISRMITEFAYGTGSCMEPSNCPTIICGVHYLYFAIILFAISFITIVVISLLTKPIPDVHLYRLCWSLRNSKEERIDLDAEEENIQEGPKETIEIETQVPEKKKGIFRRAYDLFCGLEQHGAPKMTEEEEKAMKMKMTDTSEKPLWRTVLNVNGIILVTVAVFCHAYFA
Summary of the method: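 CHO-K1 cells stably expressing human SGLT1, preincubated 20 min in Na-free choline buffer (pH 7.4). Uptake buffer (140 mM NaCl, HEPES/Tris pH 7.4) with 0.1 mM methyl-α-D-glucopyranoside plus [14C] tracer and test compound, 30 min at 37 °C. Cells washed, lysed in NaOH, radioactivity counted. Choline-for-Na buffer as background. Six concentrations; IC50 vs untreated control; mean of at least two experiments.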

[9] = Permeability of the compound at pH 7.4 by PAMPA assay; assay type: ADME; conditions: read-out: permeability
Summary of the method: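 PAMPA at pH 7.4: filter coated with GIT-0 lipid; donor compartment holds compound in universal buffer at 25 μM or 5 μM; permeability reported as ×10⁻⁶ cm/s.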

Cc1cc(O)c([C@@H]2O[C@H](CO)[C@@H](O)[C@H](O)[C@H]2O)cc1Cc1ccc(CCNC(=O)NC(CO)(CO)CO)cc1
dose excreted at 24 h [1]: 36.2%
dose excreted at 24 h [2]: 30.2%
concentration at 72 h [3]: 803 ng/g
Drug uptake [4]: 42%
concentration at 24 h [5]: 1110 ng/g
concentration at 2 h [6]: 1900 ng/g

COc1cc(C(C)C)c(Cc2ccc(/C=C/C(C)(C)C(=O)NC(C)(C)C(=O)N3CCN(C)CC3)cc2C)cc1[C@@H]1O[C@H](CO)[C@@H](O)[C@H](O)[C@H]1O
IC50 [7]: 0.281 µM
IC50 [8]: 0.055 µM

Cc1cc(/C=C/C(C)(C)C(=O)NC(C)(C)CO)ccc1Cc1cc([C@@H]2O[C@H](CO)[C@@H](O)[C@H](O)[C@H]2O)c(O)cc1C(C)C
IC50 [7]: 0.069 µM
Papp [9]: 0.5 ×10⁻⁶ cm/s
IC50 [8]: 0.055 µM

Cc1cc(C)c([C@@H]2O[C@H](CO)[C@@H](O)[C@H](O)[C@H]2O)cc1Cc1ccc(/C=C/C(C)(C)C(=O)NC(C)(C)CO)cc1F
IC50 [7]: 0.017 µM
IC50 [8]: 0.034 µM

COc1cc(/C=C/C(C)(C)C(=O)NC(C)(C)CO)ccc1Cc1cc([C@@H]2O[C@H](CO)[C@@H](O)[C@H](O)[C@H]2O)c(C)cc1C
IC50 [7]: 0.798 µM
IC50 [8]: 1.17 µM

Cc1cc(C)c([C@@H]2O[C@H](CO)[C@@H](O)[C@H](O)[C@H]2O)cc1Cc1ccc(/C=C/C(C)(C)C(=O)NC(C)(C)CO)cc1
IC50 [7]: 0.01 µM
IC50 [8]: 0.022 µM

Cc1cc(C)c([C@@H]2O[C@H](CO)[C@@H](O)[C@H](O)[C@H]2O)cc1Cc1ccc(/C=C/C(C)(C)C(=O)NC(C)(C)CO)cc1C(C)C
IC50 [7]: 2.13 µM
IC50 [8]: 12.5 µM

CC(C)c1cc(O)c([C@@H]2O[C@H](CO)[C@@H](O)[C@H](O)[C@H]2O)cc1Cc1ccc(/C=C/C(C)(C)C(=O)NC(C)(C)CO)cc1
IC50 [7]: 0.019 µM
IC50 [8]: 0.023 µM
